From ChEMBL document CHEMBL1133721, “Antitumor polycyclic acridines. 7. Synthesis and biological properties of DNA affinic tetra- and pentacyclic acridines” (J Med Chem, 2000)

What was measured:
Assay type in all cases: functional, cell-based
Settings in all cases: Homo sapiens
ZR-75-1 = assay: Inhibitory activity against ZR-75-1 cell line using MTT assay (ER+,pgr+,mutant p53)
Procedure, shortened: (§1)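 Cells were grown in RPMI 1640 with 2 mM L-glutamine, penicillin/streptomycin and 10% heat-inactivated FCS. Drugs were taken from 10 mM DMSO stocks. Viability was read by MTT at 0.4 mg/mL final for 4 h at 37 °C, with formazan dissolved in DMSO plus glycine buffer and read at 550 nm. IC50 is the concentration halving absorbance versus untreated controls, taken from dose-response curves.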

MDA-MB-231 = assay: Inhibitory activity against MDA-231 cell line using MTT assay (ER-,EGFR+,mutant p53); procedure, shortened: as §1
NCI-H358 [1] = assay: (§2) Inhibitory activity against NCI-H358 cell line using MTT assay(mutant p53); procedure, shortened: as §1
NCI-H460 [2] = assay: (§3) Inhibitory activity against NCI-H460 cell line using MTT assay(Wild type p53); procedure, shortened: as §1
MDA-MB-468 = assay: Inhibitory activity against MDA-468 cell line using MTT assay (ER-, amplified EGFR, mutant p53); procedure, shortened: as §1
T47D = assay: Inhibitory activity against T47D cell line using MTT assay (ER+,mutant p53); procedure, shortened: as §1
NCI-H460 [3] = assay: Inhibitory activity against H460pv8 cell line using MTT assay
Procedure, shortened: (§4)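 This is a 7-day MTT assay in RPMI 1640 with 2 mM L-glutamine, antibiotics and 10% heat-inactivated FCS. The H460pv8/eto variant was kept in 1 µM etoposide. MTT was used at 0.4 mg/mL final for 4 h at 37 °C, and formazan was dissolved in DMSO/glycine buffer and read at 550 nm. IC50 is the 50% absorbance reduction versus untreated controls, from dose-response curves.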

MCF7 [4] = assay: Inhibitory activity against MCF-7 wt cell line using MTT assay (ER+,pgR+,wildtype p53); procedure, shortened: as §1
NCI-H226 [5] = assay: Inhibitory activity against NCI-H226 cell line using MTT assay(mutant p53); procedure, shortened: as §1
NCI-H322M = assay: (§5) Inhibitory activity against NCI-H322 cell line using MTT assay(mutant p53); procedure, shortened: as §1
NCI-H460 [6] = assay: Inhibitory activity against NCI-H460 cell line using MTT assay; procedure, shortened: as §4
NCI-H647 = assay: Inhibitory activity against NCI-H647 cell line using MTT assay(mutant p53); procedure, shortened: as §1
A549 = assay: Inhibitory activity against A549 cell line using MTT assay(Wild type p53); procedure, shortened: as §1
SK-BR-3 = assay: Inhibitory activity against SKBR-3 cell line using MTT assay (ER-amplified erB2,mutant p53); procedure, shortened: as §1
NCI/ADR-RES = assay: Inhibitory activity against MCF-7/adr cell line using MTT assay; procedure, shortened: as §1
MCF7 [7] = assay: Inhibitory activity against MCF7wt cell line using MTT assay; procedure, shortened: as §1
F460pv8/eto = assay: Inhibitory activity against […] using MTT assay; procedure, shortened: as §4
NCI-H358 [8] = assay: as §3
Procedure, shortened: (§6)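 Human NSCLC lines grown in RPMI 1640 with 2 mM L-glutamine, penicillin/streptomycin and 10% heat-inactivated FCS. Drugs were taken from 10 mM DMSO stocks. Cells were exposed for 7 days, then given MTT at 0.4 mg/mL final for 4 h at 37 °C. Formazan was dissolved in DMSO/glycine buffer and read at 550 nm. IC50 is the 50% absorbance drop versus untreated controls, read from dose-response curves.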

NCI-H226 [9] = assay: as §2; procedure, shortened: as §6
NCI-H460 [10] = assay: as §5; procedure, shortened: as §6

Compound | IC50 (ZR-75-1) [nM] | IC50 (MDA-MB-231) [nM] | IC50 (NCI-H358 [1]) [nM] | IC50 (NCI-H460 [2]) [nM] | IC50 (MDA-MB-468) [nM] | IC50 (T47D) [nM] | IC50 (NCI-H460 [3]) [nM] | IC50 (MCF7 [4]) [nM] | IC50 (NCI-H226 [5]) [nM] | IC50 (NCI-H322M) [nM] | IC50 (NCI-H460 [6]) [nM] | IC50 (NCI-H647) [nM] | IC50 (A549) [nM] | IC50 (SK-BR-3) [nM] | IC50 (NCI/ADR-RES) [nM] | IC50 (MCF7 [7]) [nM] | IC50 (F460pv8/eto) [nM] | IC50 (NCI-H358 [8]) [nM] | IC50 (NCI-H226 [9]) [nM] | IC50 (NCI-H460 [10]) [nM]
N#CCCCc1cc2cccc3c2c(n1)-c1ccccc1N3 | 2700 | 2050 | 2010 | 1170 | 1870 | 3590 | 1120 | 3790 | 1210 | 1530 | 1170 | 1680 | 1330 | 3450 | – | – | – | – | – | –
Cc1ccc2c(c1)-c1cccc3nc4ccccc4c(c13)N2 | 390 | 550 | 600 | 710 | 170 | 2130 | 490 | 180 | 1220 | 840 | 710 | 800 | 810 | 450 | 1210 | 180 | 490 | – | – | –
c1ccc2c(c1)Nc1cccc3ccnc-2c13 | 1550 | 1730 | 1420 | 2060 | 1370 | 2100 | 1100 | 830 | 2340 | 1860 | 2060 | 2200 | 2140 | 580 | – | – | 1070 | – | – | –
c1ccc2c(c1)Nc1c3ccccc3nc3cccc-2c13 | 850 | 540 | 460 | 520 | 90 | 690 | 320 | 270 | 750 | 490 | 520 | 540 | 490 | 150 | 630 | 270 | 340 | – | – | –
Nc1ccc2c(c1)Nc1c3ccccc3nc3cccc-2c13 | 30 | 230 | 400 | 70 | 40 | 270 | 50 | 50 | 170 | 140 | 70 | 80 | 80 | 20 | 355 | 50 | 120 | – | – | –
O=[N+]([O-])c1ccc2c(c1)Nc1c3ccccc3nc3cccc-2c13 | 30 | > 10000 | – | – | 40 | > 10000 | – | 550 | > 10000 | – | – | 950 | > 10000 | 120 | – | – | – | > 10000 | 9500 | > 10000
Clc1ccc2c(c1)-c1cccc3nc4ccccc4c(c13)N2 | 5590 | 5450 | 6030 | 3900 | 310 | 5550 | 3770 | 1670 | > 10000 | > 10000 | 3900 | 5300 | 7100 | 1030 | 6310 | 1670 | 6470 | – | – | –
N#CCCCc1cnc2c3c(cccc13)Nc1ccccc1-2 | 720 | 960 | 2380 | 2560 | 320 | 1310 | 2060 | 270 | 2720 | 2270 | 2560 | 2920 | 2570 | 420 | 610 | 270 | 1090 | – | – | –
c1ccc2c(c1)Nc1cccc3cc4[n+](c-2c13)CCC4 | 170 | 190 | 110 | 180 | 180 | 160 | 130 | 150 | 220 | 170 | 180 | 120 | 160 | 120 | 165 | 150 | 100 | – | – | –
COc1cc(NS(C)(=O)=O)ccc1Nc1c2ccccc2nc2ccccc12 [AMSACRINE] | 180 | 140 | 150 | 60 | 490 | 220 | 200 | 75 | 1010 | 210 | 60 | 70 | 30 | 60 | 1160 | 75 | 40 | – | – | –
COc1cccc2c1C(=O)c1c(O)c3c(c(O)c1C2=O)C[C@@](O)(C(=O)CO)C[C@@H]3O[C@H]1C[C@H](N)[C@H](O)[C@H](C)O1 [DOXORUBICIN] | 9 | 6 | 130 | 10 | 5 | 7 | 4 | 1 | 8 | 30 | 10 | < 1 | 4 | 20 | – | – | 20 | – | – | –
COc1cc([C@@H]2c3cc4c(cc3[C@@H](O[C@@H]3O[C@@H]5CO[C@@H](C)O[C@H]5[C@H](O)[C@H]3O)[C@H]3COC(=O)[C@H]23)OCO4)cc(OC)c1O [ETOPOSIDE] | 240 | 150 | 1500 | 100 | 600 | 160 | 390 | 85 | 240 | 1590 | 100 | 80 | 160 | 300 | – | – | 740 | – | – | –
